The nature of assay [1]: inhibitors of TNFa-induced NFkB p65 translocation, primary screen, imaging, HUVEC, MLSMR starter and 10KST1 sets (AID 438;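 active means inhibition above 20% together with a positive visual image hit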;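 further: compound added about 3h40 before a 20 min TNFalpha stimulation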;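 on inhibition: signal is the nuclear over cytoplasmic p65 intensity ratio per well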). The settings on record: HUVEC TNFa-induced p65 nuclear translocation; cell count: measured here: nuclei count (cytotoxicity indicator), at 2.08 µM; inhibition: at 2 µM, stronger effect = higher value, 0% TNFa-plus-vehicle, 100% no-TNFa wells.
Assay [2] is described as follows: inhibitors of mutant huntingtin aggregation, primary screen, imaging, exon1htt(103Q)mCFP cells, high-content imaging (AID 483;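 active means visual image review flags a hit and inhibition of aggregation exceeds 20%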;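 further: compound exposure lasted 3 days before fixation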;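 on nuclei count: percent of the per-plate median nuclei count of sample wells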). The settings on record: exon1htt(103Q)mCFP cell line, aggregate imaging, at 2 µM; inhibition of aggregation: stronger effect = higher value; nuclei count: measured here: cell count, toxicity.
Assay [3] can be described thus: inhibitors of E-selectin induction by TNFa, primary screen, imaging, HUVEC, immunofluorescence, MLSMR starter and 10KST1 sets (AID 487;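 active means visually confirmed hit in the image check and inhibition above 20%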;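 on inhibition: signal is fraction of cell area covered by stained E-selectin grains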;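 on nuclei count: 100% = median nuclei count of all wells on the same plate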). The settings on record: HUVEC TNFalpha-induced E-selectin immunofluorescence imaging, at 2 µM; inhibition: stronger effect = higher value; nuclei count: measured here: cell number, toxicity.
Assay [4] deals with Voltage-gated potassium channel subunit beta-2 (Rattus norvegicus) (UniProt P62483). Description: KvBeta enzyme negative modulators, primary screen, biochemical, NADPH fluorescence (AID 622;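 active means fluorescence slope higher than the sample average by over 3 SD, cut at about -0.22 in these data, passing the limit was not always enough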;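 further: slope of raw intensity against log time taken from 70 to 1610 s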). The settings on record: recombinant KvBeta, 4-cyanobenzaldehyde reduction, at 10 µM, stronger effect = higher value.
For assay [5] the target is unchanged. The experiment in a line: KvBeta positive modulators, primary screen, biochemical, NADPH fluorescence (AID 623;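 active means NADPH fluorescence slope more negative than the mean of all samples by about 3 SD, 99.7% confidence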;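 further: fluorescence intensity change per second fitted from 20 to 320 s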). The settings on record: Recombinant KvBeta, NADPH fluorescence decrease slope, 10 min; at 10 µM; stronger effect = lower value.
Assay [6] has as its target Muscarinic acetylcholine receptor M4 (Homo sapiens) (UniProt P08173). Description: compounds altering M4/GIRK thallium flux, either direction, primary screen, M4 allosteric agonist project, cell-based, HEK293 M4/GIRK, BTC-AM (AID 625;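 active means fluorescence slope after compound addition differing from the mean of all tested samples at 99.7% confidence, mostly higher but some lower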;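 further: thallium influx through GIRK channels coupled to M4 in HEK293 cells with BTC-AM dye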). The settings on record: at 10 µM, actives lie on both sides. An outline of the steps: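 System: HEK293 cells with M4 receptor and GIRK channels | Incubation: Cells overnight at 37 °C, BTC-AM loading 1 h, reads 2 min total | Technique: Kinetic BTC-AM fluorescence sampled at 1 Hz, 10 s pre-addition baseline | Measure: Post-addition slope, 15–24 s, of baseline-normalized fluorescence | Control set: Carbachol positive, DMSO negative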

Assay [7] can be described thus: inhibitors of Sendai virus-induced IRF3 signaling, primary screen, TLR/RLR signaling modifier project, cell-based, Sendai virus stimulus, luciferase, 10K MLSCN set (AID 602276;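 active means inhibition at or above 50% at 10 µM; inactive means inhibition below 50%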;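 further: firefly luciferase from ISG56 promoter only with Renilla not read in this screen; 0% = Sendai virus plus DMSO and 100% = medium plus DMSO without virus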). The settings on record: HEK293 RL24 IRF3 luciferase reporter, at 10 µM, stronger effect = higher value. Background: A reporter such as luciferase makes a cellular process visible.
A short description of assay [8]: inhibitors of poly I:C-induced TLR3 signaling, primary screen, cell-based, poly I:C stimulus, luciferase, 10K MLSCN set (AID 602277). The settings on record: HEK293-TLR3 RL24 IRF3 luciferase reporter, at 10 µM, stronger effect = higher value.

Calls of active or inactive are those of the source.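 How the source made its calls, unless noted: active means inhibition of the reporter signal at or above 50%; inactive means inhibition below 50%.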

The results in this text go back to PubChem BioAssay.

As a reminder, the inhibition is the drop in the measured response relative to a control, in per cent.

Sequence of Voltage-gated potassium channel subunit beta-2 (Rattus norvegicus) (P62483 whole entry, looked up): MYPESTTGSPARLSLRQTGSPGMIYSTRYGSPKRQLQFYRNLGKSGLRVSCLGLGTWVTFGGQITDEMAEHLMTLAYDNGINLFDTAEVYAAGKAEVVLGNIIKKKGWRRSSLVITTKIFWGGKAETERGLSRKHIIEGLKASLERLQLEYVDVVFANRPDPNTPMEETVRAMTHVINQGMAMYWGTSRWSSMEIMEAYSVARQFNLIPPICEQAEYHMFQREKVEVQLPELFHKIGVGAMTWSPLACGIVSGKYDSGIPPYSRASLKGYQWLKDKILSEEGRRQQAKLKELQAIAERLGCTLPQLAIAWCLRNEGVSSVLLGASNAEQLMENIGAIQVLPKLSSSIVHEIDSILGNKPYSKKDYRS
Sequence of Muscarinic acetylcholine receptor M4 (Homo sapiens) (P08173 whole entry, looked up): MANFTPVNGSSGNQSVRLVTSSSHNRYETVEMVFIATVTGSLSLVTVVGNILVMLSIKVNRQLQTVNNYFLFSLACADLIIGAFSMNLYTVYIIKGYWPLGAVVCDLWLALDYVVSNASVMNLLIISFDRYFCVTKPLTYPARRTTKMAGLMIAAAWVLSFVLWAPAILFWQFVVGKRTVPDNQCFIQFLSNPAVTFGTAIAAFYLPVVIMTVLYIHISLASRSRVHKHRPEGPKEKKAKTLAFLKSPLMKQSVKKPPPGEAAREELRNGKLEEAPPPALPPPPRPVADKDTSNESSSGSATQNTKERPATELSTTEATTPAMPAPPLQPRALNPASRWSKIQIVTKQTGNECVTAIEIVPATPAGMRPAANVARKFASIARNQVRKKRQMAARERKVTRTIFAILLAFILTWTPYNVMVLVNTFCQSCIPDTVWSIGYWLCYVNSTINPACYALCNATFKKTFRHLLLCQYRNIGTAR

For the compound `CCNC(=O)COc1ccc(Br)cc1Cl`, in assay [1], the cell count amounted to 302. The inhibition in assay [1] was 0% (inactive); in assay [3], 0.5% (inactive); in assay [7] it was -12.6% (inactive); in assay [8] it was -57.4% (inactive). Besides, the inhibition of aggregation in assay [2] was -7.5% (inactive). The nuclei count in assay [2] turned out to be 93.8%; in assay [3], 109%. For the same compound, the fluorescence slope in assay [4] was -0.547 (inactive); in assay [6], 0.00609 (inactive). In assay [5], the NADPH fluorescence slope was 2.4e-05 (inactive).
For `Cn1cccc1C(=O)NC(=O)CSc1nnc(C2CC2)n1-c1ccccc1`, in assay [1], the cell count was 670. Moreover, the inhibition in assay [1] was -2% (inactive); in assay [3] it was 27.3% (inactive); in assay [7] it was 26.6% (inactive); in assay [8] it was 9.42% (inactive). Moreover, the inhibition of aggregation in assay [2] was -30.7% (inactive). Also, the nuclei count in assay [2] amounted to 93.6%; in assay [3] it was 62.6%. Also, the figures for the fluorescence slope in assay [4] and in assay [6] were -0.589 (inactive) and 0.00691 (inactive), respectively. For the same compound, the NADPH fluorescence slope in assay [5] was 4.6e-06 (inactive).
In the case of `O=C(NCc1ccc(Cl)cc1)c1ccc(COCC(F)(F)F)o1`, the cell count in assay [1] worked out at 702. The inhibition in assay [1] was -3.9% (inactive); in assay [3], -28.9% (inactive); in assay [7], -1.43% (inactive); in assay [8], -15.5% (inactive). Further, the inhibition of aggregation in assay [2] was -3.7% (inactive). Also, the nuclei count stood at 91.3% in assay [2] and 101% in assay [3]. The values for the fluorescence slope in assay [4] and in assay [6] were -0.421 (inactive) and 0.00521 (inactive), respectively. Also, the NADPH fluorescence slope in assay [5] was -0.00041 (inactive).
Regarding `CCNc1nc(NCC)n2c(SCc3nc4ccccc4c(=O)[nH]3)nnc2n1`, the cell count in assay [1] was 554. Besides, the inhibition in assay [1] was -3.9% (inactive); in assay [3], -31.4% (inactive); in assay [7], -0.856% (inactive); in assay [8], -4.01% (inactive). Also, in assay [2], the inhibition of aggregation was 9.2% (inactive). The figures for the nuclei count in assay [2] and in assay [3] were 84.7% and 113%, respectively. The fluorescence slope in assay [4] was -0.539 (inactive); in assay [6] it was 0.00293 (inactive). In addition, the NADPH fluorescence slope in assay [5] was -0.000149 (inactive).
Regarding `CCOc1ccc(NC(=O)CN2CCN(CC(=O)Nc3ccc(F)c(F)c3)CC2)cc1`, the cell count in assay [1] stood at 409. Also, the inhibition in assay [1] was 3.1% (inactive); in assay [3], -60.2% (inactive); in assay [7], 12.5% (inactive); in assay [8] it was 23% (inactive). The inhibition of aggregation in assay [2] is -0.9% (inactive). Further, the nuclei count in assay [2] came out at 105%; in assay [3] it was 99.8%. Besides, the fluorescence slope was -0.435 (inactive) in assay [4] and 0.00651 (inactive) in assay [6]. Further, the NADPH fluorescence slope in assay [5] was 4.4e-05 (inactive).
Take `Cc1cc(O)c(C2(C(F)(F)F)NCCNC2=O)cc1C` (centres undefined): the cell count in assay [1] was 560. Moreover, the inhibition in assay [1] was 4.7% (inactive); in assay [3], 63.7% (inactive); in assay [7], 17.6% (inactive); in assay [8], 29.3% (inactive). The inhibition of aggregation in assay [2] was 24.3% (inactive). For the same compound, the nuclei count in assay [2] came out at 84.5%; in assay [3], 63.2%. Also, the fluorescence slope is -0.576 (inactive) in assay [4] and 0.00721 (inactive) in assay [6]. In assay [5], the NADPH fluorescence slope was 1e-05 (inactive).
Regarding `COc1ccc2nc(NC(=O)C(NS(=O)(=O)c3cccs3)C(C)C)sc2c1` (centres undefined), in assay [1], the cell count was found to be 365. Further, the inhibition in assay [1] was 0.9% (inactive); in assay [3] it was -222% (inactive); in assay [7], 17.4% (inactive); in assay [8], 21% (inactive). Further, the inhibition of aggregation in assay [2] is -16.1% (inactive). The figures for the nuclei count in assay [2] and in assay [3] were 97.8% and 104%, respectively. Moreover, the fluorescence slope was -0.532 (inactive) in assay [4] and 0.00546 (inactive) in assay [6]. Besides, in assay [5], the NADPH fluorescence slope was 1.5e-05 (inactive).
As for `CN(C)S(=O)(=O)n1cnc(-c2ccccc2)c1-c1ccccc1`, in assay [1], the cell count is 382. For the same compound, the inhibition was 2.8% (inactive) in assay [1], -26.1% (inactive) in assay [3], 11.2% (inactive) in assay [7] and 20.5% (inactive) in assay [8]. Besides, the inhibition of aggregation in assay [2] was 10.1% (inactive). For the same compound, the nuclei count was 100% in assay [2] and 107% in assay [3]. For the same compound, the fluorescence slope in assay [4] is -0.497 (inactive); in assay [6], 0.00475 (inactive). For the same compound, the NADPH fluorescence slope in assay [5] was -9.7e-06 (inactive).
In the case of `CC1Cc2ccccc2N1C(=O)Cc1cccs1` (centres undefined), the cell count in assay [1] was 275. Also, the inhibition was -3.1% (inactive) in assay [1], 18.4% (inactive) in assay [3], 7.14% (inactive) in assay [7] and -1.13% (inactive) in assay [8]. Moreover, the inhibition of aggregation in assay [2] is 33.8% (inactive). Besides, the nuclei count came out at 74.7% in assay [2] and 93.7% in assay [3]. Besides, the fluorescence slope was -0.504 (inactive) in assay [4] and 0.00407 (inactive) in assay [6]. Besides, in assay [5], the NADPH fluorescence slope was -3.6e-05 (inactive).
Consider `CCCC(=O)Nc1ccc(OCC(=O)OC)cc1`, for which the cell count in assay [1] amounted to 402. Moreover, the inhibition is -15.4% (inactive) in assay [1], 8% (inactive) in assay [3], 11% (inactive) in assay [7] and 21.9% (inactive) in assay [8]. Besides, the inhibition of aggregation in assay [2] was 5.1% (inactive). The nuclei count is 98.2% in assay [2] and 84.9% in assay [3]. Also, the values for the fluorescence slope in assay [4] and in assay [6] were -0.439 (inactive) and 0.00585 (inactive), respectively. Further, the NADPH fluorescence slope in assay [5] is -1.2e-05 (inactive).
As for `Cc1ccc(S(=O)(=O)c2nc(-c3ccco3)oc2SCC(=O)NCC2CCCO2)cc1` (centres undefined), in assay [1], the cell count was 822. The inhibition is -8% (inactive) in assay [1], -16.1% (inactive) in assay [3], 15.8% (inactive) in assay [7] and 18.5% (inactive) in assay [8]. The inhibition of aggregation in assay [2] is 4% (inactive). Besides, the nuclei count worked out at 104% in assay [2] and 109% in assay [3]. Further, the fluorescence slope is -0.458 (inactive) in assay [4] and 0.00374 (inactive) in assay [6]. In addition, the NADPH fluorescence slope in assay [5] was -4.2e-05 (inactive).
On to `COc1cccc(Oc2ccc(N)cc2)c1`, for which the cell count in assay [1] was 716. Besides, the inhibition was -0.6% (inactive) in assay [1], -54.1% (inactive) in assay [3], -0.294% (inactive) in assay [7] and -6.53% (inactive) in assay [8]. Also, the inhibition of aggregation in assay [2] is 20.3% (inactive). The nuclei count in assay [2] worked out at 102%; in assay [3], 97.5%. The fluorescence slope in assay [4] is -0.44 (inactive); in assay [6] it was 0.00432 (inactive). Further, the NADPH fluorescence slope in assay [5] is -0.000235 (active).
On to `CCOC(=O)C1CCN(C(=O)CSc2n[nH]c(=O)[nH]c2=O)CC1`, for which, in assay [1], the cell count came out at 653. The inhibition in assay [1] is 7.8% (inactive); in assay [3], 34.2% (inactive); in assay [7], 12.2% (inactive); in assay [8] it was 9.53% (inactive). Further, in assay [2], the inhibition of aggregation was 16.5% (inactive). Moreover, the results for the nuclei count in assay [2] and in assay [3] were 88.6% and 114%, respectively. In addition, the values for the fluorescence slope in assay [4] and in assay [6] were -0.339 (inactive) and 0.00512 (inactive), respectively. Also, the NADPH fluorescence slope in assay [5] was -5.5e-05 (inactive).
Take `CCn1c(SCC(=O)N2CCCc3ccccc32)nnc1-c1cccs1`: the cell count in assay [1] came to 697. The inhibition in assay [1] is 1.4% (inactive); in assay [3], -172% (inactive); in assay [7], 14% (inactive); in assay [8], 13.4% (inactive). Also, in assay [2], the inhibition of aggregation is 4.3% (inactive). Further, the nuclei count in assay [2] stood at 98.7%; in assay [3], 129%. The results for the fluorescence slope in assay [4] and in assay [6] were -0.531 (inactive) and 0.00467 (inactive), respectively. Moreover, the NADPH fluorescence slope in assay [5] was -2.4e-05 (inactive).
